Source: ChEMBL document CHEMBL4613275, “Sulfonimide and Amide Derivatives as Novel PPARα Antagonists: Synthesis, Antiproliferative Activity, and Docking Studies” (ACS Med Chem Lett, 2020)
Values belong to the molecule of their own block, whether it stands above or below them. The source made the active and inactive calls. The rule behind the calls is not given here.

Experiments:
[1] = target: T1, Peroxisome proliferator-activated receptor gamma (Homo sapiens) (UniProt P37231); test: Effect on GAL4-tagged human PPARgamma LBD expressed in human HepG2 cells incubated for 20 to 22 hrs by luciferase reporter gene assay; format: cell-based
T1 sequence (whole entry): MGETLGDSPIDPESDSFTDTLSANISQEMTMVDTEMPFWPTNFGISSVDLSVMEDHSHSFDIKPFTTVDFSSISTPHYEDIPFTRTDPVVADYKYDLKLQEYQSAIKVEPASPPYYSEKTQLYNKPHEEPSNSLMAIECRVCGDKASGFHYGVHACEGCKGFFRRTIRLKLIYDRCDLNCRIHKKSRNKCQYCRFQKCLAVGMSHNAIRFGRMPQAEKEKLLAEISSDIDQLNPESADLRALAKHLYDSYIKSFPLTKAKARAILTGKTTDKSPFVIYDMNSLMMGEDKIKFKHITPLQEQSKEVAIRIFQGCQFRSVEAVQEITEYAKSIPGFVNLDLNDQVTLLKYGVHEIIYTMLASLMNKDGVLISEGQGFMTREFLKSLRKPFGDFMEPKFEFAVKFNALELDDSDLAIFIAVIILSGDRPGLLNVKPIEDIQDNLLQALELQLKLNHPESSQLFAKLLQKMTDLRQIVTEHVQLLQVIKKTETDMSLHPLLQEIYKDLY

[2] = target: T2, Peroxisome proliferator-activated receptor alpha (Homo sapiens, UniProt Q07869); test: Antagonist activity at GAL4-tagged human PPARalpha LBD expressed in human HepG2 cells assessed as inhibition of Wy14,643-induced receptor transactivation incubated for 20 to 22 hrs by luciferase reporter gene assay; format: cell-based
T2 sequence (Q07869 whole entry): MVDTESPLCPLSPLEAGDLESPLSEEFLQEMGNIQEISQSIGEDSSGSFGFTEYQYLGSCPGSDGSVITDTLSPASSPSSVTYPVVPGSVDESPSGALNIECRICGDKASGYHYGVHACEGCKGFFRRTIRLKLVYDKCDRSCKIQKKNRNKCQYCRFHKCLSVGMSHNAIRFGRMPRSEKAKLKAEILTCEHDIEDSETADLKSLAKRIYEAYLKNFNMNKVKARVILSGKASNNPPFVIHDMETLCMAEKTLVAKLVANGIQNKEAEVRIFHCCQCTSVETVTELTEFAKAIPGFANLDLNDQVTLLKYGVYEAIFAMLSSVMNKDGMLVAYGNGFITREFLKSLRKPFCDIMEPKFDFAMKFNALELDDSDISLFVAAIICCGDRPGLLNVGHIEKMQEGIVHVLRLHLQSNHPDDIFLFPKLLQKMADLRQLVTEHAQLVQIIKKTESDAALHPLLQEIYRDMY

[3] = target: T1, Peroxisome proliferator-activated receptor gamma (Homo sapiens); test: Agonist activity at GAL4-tagged human PPARgamma LBD expressed in human HepG2 cells incubated for 20 to 22 hrs by luciferase reporter gene assay; format: cell-based
[4] = system: HepG2; test: Cytotoxicity against human HepG2 cells at >5 uM; format: cell-based
[5] = system: ASPC1; test: Antiproliferative activity against human AsPC1 cells assessed as inhibition of cell growth at 75 uM incubated for 72 hrs by MTT assay relative to control; format: functional; conditions: ASPC1, 72 h
[6] = system: BXPC-3; test: Antiproliferative activity against human BxPC3 cells assessed as inhibition of cell growth at 75 uM incubated for 72 hrs by MTT assay relative to control; format: functional; conditions: BXPC-3, 72 h
[7] = system: Capan-2; test: Antiproliferative activity against human Capan2 cells assessed as inhibition of cell growth at 75 uM incubated for 72 hrs by MTT assay relative to control; format: functional; conditions: Capan-2, 72 h
[8] = system: HT-29; test: Antiproliferative activity against human HT-29 cells assessed as inhibition of cell growth at 75 uM incubated for 72 hrs by MTT assay relative to control; format: functional; conditions: HT-29, 72 h
[9] = system: SW480; test: Antiproliferative activity against human SW480 cells assessed as inhibition of cell growth at 75 uM incubated for 72 hrs by MTT assay relative to control; format: functional; conditions: SW480, 72 h
[10] = Antiproliferative activity against human PTJ86i cells assessed as inhibition of cell growth at 75 uM incubated for 72 hrs by MTT assay relative to control; format: functional
[11] = system: A498; test: Antiproliferative activity against human A498 cells assessed as inhibition of cell growth at 75 uM incubated for 72 hrs by MTT assay relative to control; format: functional; conditions: A498, 72 h
[12] = system: ASPC1; test: Antiproliferative activity against human AsPC1 cells assessed as inhibition of cell growth incubated for 72 hrs by MTT assay; format: functional; conditions: for CC50: ASPC1, 72 h
How it was run: (§1)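 MTT viability assay after 72 h exposure to compound over 0–24 μM, 24 μM being the highest concentration. […] Data are means ± SD of duplicate experiments, five replicates each.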

[13] = system: BXPC-3; test: Antiproliferative activity against human BxPC3 cells assessed as inhibition of cell growth incubated for 72 hrs by MTT assay; format: functional; conditions: for CC50: BXPC-3, 72 h; how it was run: as §1
[14] = system: Capan-2; test: Antiproliferative activity against human Capan2 cells assessed as inhibition of cell growth incubated for 72 hrs by MTT assay; format: functional; conditions: for CC50: Capan-2, 72 h; how it was run: as §1
[15] = system: HT-29; test: Antiproliferative activity against human HT-29 cells assessed as inhibition of cell growth incubated for 72 hrs by MTT assay; format: functional; conditions: for CC50: HT-29, 72 h; how it was run: as §1
[16] = system: SW480; test: Antiproliferative activity against human SW480 cells assessed as inhibition of cell growth incubated for 72 hrs by MTT assay; format: functional; conditions: for CC50: SW480, 72 h; how it was run: as §1
[17] = organism: Homo sapiens; test: Antiproliferative activity against human PTJ64i cells assessed as inhibition of cell growth incubated for 72 hrs by MTT assay; format: functional; how it was run: as §1
[18] = organism: Homo sapiens; test: Antiproliferative activity against human PTJ86i cells assessed as inhibition of cell growth incubated for 72 hrs by MTT assay; format: functional; how it was run: as §1
[19] = system: A498; test: Antiproliferative activity against human A498 cells assessed as inhibition of cell growth incubated for 72 hrs by MTT assay; format: functional; conditions: for CC50: A498, 72 h; how it was run: as §1
[20] = system: HFF-1; test: Cytotoxicity against human HFF1 cells assessed as reduction in cell viability incubated for 72 hrs by MTT assay; format: cell-based; conditions: hff-1, 72 h; how it was run: as §1
[21] = Selectivity index, ratio of CC50 for human HFF1 cells to CC50 for human PTJ86i cells; format: toxicity; conditions: HFF1 cells and PTJ86i cells
[22] = Selectivity index, ratio of CC50 for human HFF1 cells to CC50 for human PTJ64i cells; format: toxicity; conditions: HFF1 cells and PTJ64i cells

Activity [3]: inactive
SMILES: CC(C)(Oc1ccc(CCOc2ccc(/N=N/c3ccccc3)cc2)cc1)C(=O)NS(C)(=O)=O
Activity [4]: Toxic

Activity [1]: inactive
SMILES: CC(C)(Oc1ccc(CCOc2ccc(/N=N/c3ccccc3)cc2)cc1)C(=O)Nc1ccccc1

Activity [1]: inactive | IC50 [2]: 3.32 µM
SMILES: CC(C)(Oc1ccc(CCOc2ccc(NC(=O)Nc3ccccc3)cc2)cc1)C(N)=O

Activity [1]: inactive | IC50 [2]: 1.1 µM
SMILES: CC(C)(Oc1ccc(CCOc2ccc(/N=N/c3ccccc3)cc2)cc1)C(=O)NS(=O)(=O)c1ccc([N+](=O)[O-])cc1
inhibition at 75 µM [5]: 41 to 92% | inhibition at 75 µM [6]: 41 to 92% | inhibition at 75 µM [7]: 41 to 92% | inhibition at 75 µM [8]: 52 to 98% | inhibition at 75 µM [9]: 52 to 98% | inhibition at 75 µM [10]: 84 to 98% | inhibition at 75 µM [11]: 51 to 71% | inhibition [12]: Dose-dependent effect | CC50 [12]: > 24 µM | inhibition [13]: Dose-dependent effect | CC50 [13]: 17 µM | inhibition [14]: Dose-dependent effect | CC50 [14]: > 24 µM | inhibition [15]: Dose-dependent effect | CC50 [15]: > 24 µM | inhibition [16]: Dose-dependent effect | CC50 [16]: > 24 µM | inhibition [17]: Dose-dependent effect | inhibition [18]: Dose-dependent effect | inhibition [19]: Dose-dependent effect | CC50 [19]: > 24 µM | CC50 [20]: > 24 µM | selectivity ratio [21]: > 8.63 | selectivity ratio [22]: > 8.3

Continued, molecule first:

SMILES: CC(C)(Oc1ccc(CCOc2ccc(NC(=O)c3ccccc3)cc2)cc1)C(=O)Nc1ccccc1
Activity [1]: inactive | IC50 [2]: 12.3 µM

SMILES: CC(C)(Oc1ccc(CCOc2ccc(NC(=O)c3ccccc3)cc2)cc1)C(N)=O
Activity [1]: inactive | IC50 [2]: 7 µM

SMILES: CC(C)(Oc1ccc(CCOc2ccc(NC(=O)Nc3ccccc3)cc2)cc1)C(=O)NCc1ccccc1
Activity [1]: inactive | IC50 [2]: 10.3 µM

SMILES: CC(C)(Oc1ccc(CCOc2ccc(/N=N/c3ccccc3)cc2)cc1)C(=O)NS(=O)(=O)c1ccc(NC(=O)Cc2ccccc2)cc1
Activity [1]: inactive | IC50 [2]: 3.2 µM

SMILES: CC(C)(Oc1ccc(CCOc2ccc(/N=N/c3ccccc3)cc2)cc1)C(=O)NS(=O)(=O)c1ccc(Cl)cc1
Activity [1]: inactive | IC50 [2]: 0.21 µM | inhibition at 75 µM [5]: 41 to 92% | inhibition at 75 µM [6]: 41 to 92% | inhibition at 75 µM [7]: 41 to 92% | inhibition at 75 µM [8]: 52 to 98% | inhibition at 75 µM [9]: 52 to 98% | inhibition at 75 µM [10]: 84 to 98% | inhibition at 75 µM [11]: 51 to 71% | inhibition [12]: Dose-dependent effect | CC50 [12]: > 24 µM | inhibition [13]: Dose-dependent effect | CC50 [13]: > 24 µM | inhibition [14]: Dose-dependent effect | CC50 [14]: > 24 µM | inhibition [15]: Dose-dependent effect | CC50 [15]: > 24 µM | inhibition [16]: Dose-dependent effect | CC50 [16]: > 24 µM | inhibition [17]: Dose-dependent effect | inhibition [18]: Dose-dependent effect | inhibition [19]: Dose-dependent effect | CC50 [19]: > 24 µM | CC50 [20]: > 24 µM | selectivity ratio [21]: > 6.63 | selectivity ratio [22]: > 6.35
